Published values of several laboratories.
Each line is one published result; the experiments were not run side by side.
MTNR1B: Melatonin receptor type 1B (MTNR1B, Homo sapiens, UniProt P49286)
CDK7 with cyclin H: Cyclin-dependent kinase 7, with cyclin H (CDK7, Homo sapiens, UniProt P50613)
BAZ1A: Bromodomain adjacent to zinc finger domain protein 1A (BAZ1A, Homo sapiens, UniProt Q9NRL2)

SMILES | target | assay | system | setting | measurement | value
COc1cc2c(CCNC(C)=O)c[nH]c2cc1I | MTNR1B | GTPγS binding, agonist, radiometric | – | cell membranes | Emax | 97%
C=C1CC[C@@H]2[C@](C)(CO)[C@H](O)CC[C@@]2(C)[C@@H]1C/C=C1/C(=O)OC[C@H]1O | CDK7 with cyclin H | enzyme activity, inhibitor, ADP detection | – | 10 µM | inhibition | 34.6%
Cc1cc2c(cc1N1C(=O)c3cccc4c(Cl)ccc(c34)C1=O)n(C)c(=O)n2C | BAZ1A | thermal stability, DSF | – | 10 µM | ΔTm | -1 °C
CCc1ccc2scc(CCNC(C)=O)c2c1 | MTNR1B | β-arrestin recruitment, agonist | MT2 | 90 min | Emax | 75%
CN(C)C1CCN(CC#Cc2nn(C3CCCC3)c3nc(NCc4ccccc4)ncc23)C1 (centres unmarked) | Death-associated protein kinase 1 (DAPK1, Homo sapiens, UniProt P53355) | enzyme activity, inhibitor, FRET | – | 10 µM | inhibition | 7%
COc1cc2c(NC3CCN(C(C)C)CC3)nc(C3CCCCC3)nc2cc1OCCCN1CCCC1 | Histone-lysine N-methyltransferase EHMT2 (EHMT2, Homo sapiens, UniProt Q96KQ7) | thermal stability, DSF | – | 100 µM | ΔTm | 4 °C
COc1ccc2cc3[n+](cc2c1OC)CCc1cc2c(cc1-3)OCO2 | CDK7 with cyclin H | enzyme activity, inhibitor, ADP detection | – | 10 µM | inhibition | 22.3%
Cc1cnc(Nc2ccc(OCCN3CCCC3)cc2)nc1Nc1cccc(S(=O)(=O)NC(C)(C)C)c1 | BAZ1A | thermal stability, DSF | – | 10 µM | ΔTm | 0.23 °C
CCC(=O)NC1Cc2ccccc2C(c2ccccc2)C1 (centres unmarked) | MTNR1B | GTPγS binding, agonist, radiometric | – | cell membranes | Emax | 34%
CC/C(=C(/CC)c1ccc(O)cc1)c1ccc(O)cc1 | CDK7 with cyclin H | enzyme activity, inhibitor, ADP detection | – | 10 µM | inhibition | 14.7%
COc1ccc2ncn(CCNC(C)=O)c2c1 | MTNR1B | β-arrestin recruitment, agonist | MT2 | – | Emax | 75%
COc1cc(/C=C/C(=O)O)ccc1O | CDK7 with cyclin H | enzyme activity, inhibitor, ADP detection | – | 10 µM | inhibition | -9.7%
Nc1ncnc2occ(-c3ccc(NC(=O)Nc4cc(C(F)(F)F)ccc4F)cc3)c12 | Serine/threonine-protein kinase RIO3 (RIOK3, Homo sapiens, UniProt O14730) | cell-free assay, inhibitor | – | 20 µM | remaining signal | 89%
ON=CC1=C(C=Cc2ccccc2)CCC1 | Fibroblast growth factor 23 (Homo sapiens, UniProt Q9GZV9) | thermal stability, DSF | – | 200 µM | ΔTm | 16.5 °C
